Source: PubChem BioAssay
MC4R antag cAMP – blocks human MC4R cAMP signaling; MC4R-expressing cells, MTII-stimulated cAMP, LANCE TR-FRET; inhibition, % at 6.5 µM; actives 0.48% (n = 360,000); AID 540295;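 active = inhibition above its plate's cutoff, the mean of tested wells on that plate plus 3 SD, cut at about 29% in these data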;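 also: 0% = Melanotan II alone and 100% = Melanotan II plus saturating MCL0020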
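Test system: U2OS cells stably expressing human melanocortin 4 receptor (MC4R); also added: Melanotan II challenge; compound: 6.5 µM single dose; timing: 30-min compound preincubation, 1-h Melanotan II challenge, 1-h detection, room temperature; signal: Eu-cAMP/anti-cAMP TR-FRET, emission 671 nm; repeats: one well per compound, no replicates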
PfG6PD inh – PfG6PD (Plasmodium falciparum) enzyme inhibition | actives 0.78% (n = 350,000) | inhibition, % at 20 µM | PfGluPho enzyme, NADPH resazurin-diaphorase fluorescence;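 active = inhibition reaching at least a set limit at 20 µM in the primary screen, cut at about 59% in these data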;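 also: 0% = DMSO wells with substrate and 100% = DMSO wells lacking glucose-6-phosphate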
MC4R ag barr – activates human MC4R beta-arrestin recruitment; P32245; U2OS MC4R beta-arrestin complementation, luminescence; percent of melanotan II response, DMSO zero; activation, % at 8.9 µM; actives 0.98% (n = 360,000);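 active = activation above a per-plate cutoff, the mean activation of sample wells on that plate plus 3 SD, cut at about 8% in these data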
ABHD5-PLIN5 inh – inhibitors of human ABHD5-perilipin-5 interaction; Q00G26+Q8WTS1; Split G. princeps luciferase complementation, luminescence, 4 h; inhibition, % at 4 µM; actives 0.78% (n = 360,000);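 active = inhibition above the mean inhibition across every tested compound plus 3 SD, cut at about 22% in these data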;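 also: 0% = DMSO only wells and the 100% control is not disclosed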
B2AR ag – activates human beta-2 adrenergic receptor causing internalization | response, % (concentration not given with the values) | P07550 | actives 0.43% (n = 340,000) | Am2.2-beta2AR cells, FAP receptor internalization, flow cytometry;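 active = response above a set limit, near 3 SD of response in nonfluorescent compounds, cut at about 42% in these data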
Target sequence (P07550 whole entry, looked up): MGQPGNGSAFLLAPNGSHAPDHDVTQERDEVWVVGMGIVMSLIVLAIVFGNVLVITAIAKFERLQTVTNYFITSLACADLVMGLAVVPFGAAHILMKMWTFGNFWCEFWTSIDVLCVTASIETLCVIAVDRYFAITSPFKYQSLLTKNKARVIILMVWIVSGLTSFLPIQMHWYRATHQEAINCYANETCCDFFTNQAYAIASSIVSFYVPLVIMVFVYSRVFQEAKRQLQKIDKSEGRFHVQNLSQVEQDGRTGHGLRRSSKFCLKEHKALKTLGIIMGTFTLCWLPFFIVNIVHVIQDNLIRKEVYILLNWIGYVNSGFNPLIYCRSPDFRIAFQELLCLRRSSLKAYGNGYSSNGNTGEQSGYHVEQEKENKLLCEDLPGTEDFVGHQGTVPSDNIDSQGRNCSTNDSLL
PfGluPho conf – PfG6PD inhibition, single-dose confirmed | recombinant PfGluPho, NADPH-diaphorase-resazurin fluorescence | AID 504753 | actives 34% (n = 2,400) | shares compounds with PfG6PD inh | inhibition, % at 20 µM;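 active = inhibition of at least 50% at 20 µM in any single replicate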;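 also: 0% = DMSO with substrate and 100% = DMSO lacking glucose-6-phosphate substrate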
Diaphorase 10uM – diaphorase inhibition or oxidation at 10 uM NADPH. shares compounds with PfG6PD inh. diaphorase-coupled resazurin reduction, fluorescence, NADPH 10 uM. inhibition, % at 20 µM. actives 39% (n = 820);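 active = average inhibition reaching 50% or more with the compound at 20 µM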;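 also: resorufin red fluorescence formed as diaphorase reduces resazurin using NADPH; 0% = DMSO with enzyme and 100% = DMSO without enzyme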
Diaphorase 30uM – inhibits diaphorase or oxidizes, flagging false PfG6PD hits; inhibition, % at 20 µM; actives 29% (n = 820); shares compounds with PfG6PD inh; Diaphorase/resazurin coupled assay, resorufin fluorescence, 30 uM NADPH;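 active = inhibition averaging 50% or more, tested at 20 µM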;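 also: 0% = DMSO with enzyme and 100% = DMSO wells lacking diaphorase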
* marks the source's active call; other numbers are inactive results; nt = no result given. This is a sample that favours compounds with a hit; in the whole collection about 3% have one here.

SMILES	MC4R antag cAMP	PfG6PD inh	MC4R ag barr	ABHD5-PLIN5 inh	B2AR ag	PfGluPho conf	others
CCOc1ccc(Cl)cc1/C=N/NC(=O)CNC(=O)c1ccccc1	3	118*	-4	7	8	92*	Diaphorase 10uM=93*;Diaphorase 30uM=85*
CCNC(=O)c1sc(=S)n(CC)c1N	3	12	2	2	18	nt
Nc1nonc1-n1nnc(C(=O)N/N=C/c2cccc(Cl)c2)c1-c1ccc2c(c1)OCO2	11	119*	-3	-4	1	99*	Diaphorase 10uM=87*;Diaphorase 30uM=66*
COc1ccc(C(=O)CCC(=O)NC2=NCCS2)cc1	16	-13	0	-13	13	nt
Cc1cc(C(=O)Nc2ccc(Cl)cc2)c(C)n1-c1ccccc1	20	98*	0	1	-2	11
O=C1Nc2cc(C(=O)NCCCN3CCCC3)ccc2S/C1=C/c1cccc(Cl)c1	-1	61*	-2	-6	nt	79*	Diaphorase 10uM=-23;Diaphorase 30uM=-25
CCN(CC)c1ccc(N=C2C(=O)Nc3ccccc32)cc1	2	68*	-1	-9	18	15
COc1ccc(-c2cn3nc(C)c(C)nc3n2)cc1OC	-4	6	-2	-2	16	nt
O=C(NCc1ccncc1)c1ccc(OCc2ccccc2)cc1	5	9	-2	-1	2	nt
COC(=O)c1ccccc1NC1=C/C(=N\S(=O)(=O)c2cccs2)c2ccccc2C1=O	-4	101*	-4	-12	24	67*	Diaphorase 10uM=37;Diaphorase 30uM=42
COc1cc(OC)c(NC(=O)c2cc3ccccc3cc2O)cc1Cl	9	85*	-1	-8	13	23
CCC(CO)Oc1cc(NCc2ccccc2)c2ncn(C(C)C)c2c1 (centres undefined)	10	9	0	-4	-3	nt
O=C(Nc1ccc(Br)cn1)c1cccc2ccccc12	-19	8	0	-4	3	nt
COc1cccc(C(NC(C)=O)c2nc(-c3cccc(C(=O)O)c3)cs2)c1 (centres undefined)	22	nt	-1	-7	nt	nt
CCOC(=O)c1ccc(NC(=O)c2nc[nH]c2C(=O)N[C@@H](CC(C)C)C(=O)OCc2ccccc2)cc1	12	30	-2	7	-10	nt
CC1CN(C(=O)COC(=O)CSc2ccc([N+](=O)[O-])cc2)CC(C)O1 (centres undefined)	0	60*	-5	-16	6	-4
O=[N+]([O-])c1ccc2nc(-c3ccc(Cl)cc3)[nH]c2c1	15	107*	0	-2	5	46
N#Cc1ccc(-c2cccs2)nc1SCc1cccnc1	-22	-1	-2	3	8	nt
CC(CC(=O)Nc1cccc(F)c1)S(=O)(=O)c1ccc2c(c1)NC(=O)CO2 (centres undefined)	21	-1	0	4	-3	nt
C[C@H](O)[C@@H]1C(=O)N2CCc3ccc(-c4ccccc4)cc3[C@@H]2C[C@@H]1N(C)C(=S)Nc1ccc(F)cc1	-1	22	1	5	nt	nt
O=C(Nc1nnc(S(=O)(=O)N2CCOCC2)s1)c1ccc(Cl)cc1	19	104*	1	-3	5	72*	Diaphorase 10uM=72*;Diaphorase 30uM=54*
c1cncc(-c2nnc(-c3cccnc3)nn2)c1	-3	77*	-1	-11	0	31
COCCCN(C(=O)CCOc1ccccc1C)c1c(N)n(Cc2ccccc2)c(=O)[nH]c1=O	4	0	0	1	-12	nt
CSC(=S)NN=C(C)c1cccc(C)n1	-3	95*	-2	-6	2	30
NC(=O)CN1C(=O)/C(=c2\sc3nc(=O)c(Cc4ccccc4)nn3c2=O)c2ccccc21	1	63*	-3	-30	0	-8
SMILES	MC4R antag cAMP	PfG6PD inh	MC4R ag barr	ABHD5-PLIN5 inh	B2AR ag	PfGluPho conf	others
Cc1ccc(NC(=O)C2C(=O)N(CCO)C3(C)CC2c2ccccc2O3)cc1 (centres undefined)	7	65*	0	-1	18	33
N/C(=N\OC(=O)c1ccc2ccccc2c1)c1ccccc1Cl	7	23	8	-5	-7	nt
CCc1cc[n+](C2=C([O-])c3ccccc3C(=O)/C2=N\S(=O)(=O)c2cccs2)cc1	-9	95*	-2	-27	-3	72*	Diaphorase 10uM=66*;Diaphorase 30uM=75*
COc1ccc(OCC(=O)NNC(=O)c2cccc(S(=O)(=O)N(C)C)c2)cc1	3	-28	1	-6	6	nt
CCCn1c(=N)n(CC(=O)c2ccc([N+](=O)[O-])cc2)c2ccccc21	24	73*	-1	1	6	-22
Cc1ccccc1CNC(=O)Cc1ccccc1[N+](=O)[O-]	1	5	2	1	7	nt
CCOc1ccccc1N1CCN(C(=O)c2cc(S(=O)(=O)N(C)C)ccc2N2CCCC2)CC1	13	-4	0	6	4	nt
O=C(/C=C/c1ccco1)N1CCc2ccccc21	4	10	-1	5	-10	nt
O=S(=O)(Nc1c(O)ccc2ccccc12)c1cccc2ccccc12	4	84*	-1	-4	-17	44
COc1ccc(NC(=O)COC(=O)c2c(C)noc2C)cc1Cl	0	-6	-1	-6	nt	nt
COc1cc([N+](=O)[O-])ccc1NC(=O)Nn1cnnc1	0	1	-2	0	4	nt
Cc1ccc(Cc2c(-c3ccc(Cl)cc3)nc3cc(C)ccn23)cc1	-15	96*	-1	5	nt	3
CC[C@H](C)[C@H]1CNC(=S)N1CC1CCN(CCC23CC4CC(CC(C4)C2)C3)CC1	2	11	2	3	5	nt
Nc1nc2ccc(S(=O)(=O)N3CCCCC3)cc2s1	-9	65*	-1	-9	7	40
O=C(O)c1cc(O)c2c(c1)[C@@H]([C@H]1c3cc(C(=O)O)cc(O)c3C(=O)c3c(O[C@@H]4O[C@H](CO)[C@@H](O)[C@H](O)[C@H]4O)cccc31)c1cccc(OC3O[C@H](CO)[C@@H](O)[C@H](O)[C@H]3O)c1C2=O (some centres undefined)	5	69*	-1	-3	23	7
Cc1nc(SCC(=O)c2ccc(F)cc2)n[nH]1	15	63*	0	-4	-1	-15
COc1ccc(NC(=O)c2cccc3c(-c4cnn(C)c4)coc23)cc1	3	nt	-1	-1	nt	nt
Nn1c(SCc2nc3ccccc3[nH]2)nnc1-c1ccccc1	-2	-8	0	3	-5	nt
CCN(c1ccccc1)S(=O)(=O)c1ccc(OC)c(NC(=O)COc2ccc(C(C)=O)cc2)c1	5	5	-1	1	-3	nt
Cc1ccc(C(=O)NCC(=O)NCC(=O)OCC(=O)c2ccc([N+](=O)[O-])cc2)cc1	5	63*	-3	-15	-6	62*	Diaphorase 10uM=-9;Diaphorase 30uM=0
O=C(N[C@H](Cc1cc(=O)[nH]c2ccccc12)C(=O)O)c1ccc(Cl)cc1	2	-4	0	3	-1	nt
C[n+]1cccc2c(Br)ccc([O-])c21	-15	114*	0	-29	3	17
